Experimental data published in ChEMBL document CHEMBL4229528, “2,4-Diamino-6-methylpyrimidines for the potential treatment of Chagas' disease” (Bioorg Med Chem Lett, 2018).
In brackets after ≈: the same amount, converted by molar mass. Activity calls are given as the source filed them. The rule behind the calls is not given here.

How the values were obtained:
[1] = Kinetic solubility of the compound in water up to 250 uM by laser nephelometry; assay type: physicochemical; settings: read-out: Kinetic_solubility
Summary of the method: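 Measured in water after dilution from a DMSO solution of compound.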

[2] = target: Sterol 14-alpha demethylase (Trypanosoma cruzi (strain CL Brener)) (UniProt Q7Z1V1); test: (§1) Inhibition of Trypanosoma cruzi CYP51
Sequence of Sterol 14-alpha demethylase (Trypanosoma cruzi (strain CL Brener)) (Q7Z1V1 whole entry, looked up): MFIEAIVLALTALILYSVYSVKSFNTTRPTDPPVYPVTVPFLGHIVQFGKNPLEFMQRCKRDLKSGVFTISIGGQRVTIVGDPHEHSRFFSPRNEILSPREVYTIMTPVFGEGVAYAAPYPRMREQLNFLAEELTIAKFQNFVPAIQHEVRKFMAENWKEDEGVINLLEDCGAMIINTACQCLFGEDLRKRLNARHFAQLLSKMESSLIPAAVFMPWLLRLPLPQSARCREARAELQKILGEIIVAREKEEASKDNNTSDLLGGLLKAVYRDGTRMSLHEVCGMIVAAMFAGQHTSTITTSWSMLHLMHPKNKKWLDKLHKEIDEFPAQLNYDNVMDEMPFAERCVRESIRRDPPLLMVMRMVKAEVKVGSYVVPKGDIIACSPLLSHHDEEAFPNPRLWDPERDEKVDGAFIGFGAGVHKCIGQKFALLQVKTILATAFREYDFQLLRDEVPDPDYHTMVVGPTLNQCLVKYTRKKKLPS

Vero = test: Cytotoxicity against African green monkey Vero cells; assay type: cell-based; settings: Chlorocebus sabaeus
[3] = Intrinsic clearance in CD-1 mouse liver microsomes at 0.5 uM after 30 mins in presence of NADPH by UPLC-MS/MS analysis; assay type: ADME, microsome; settings: 0.5 h
[4] = Selectivity ratio of pEC50 for African green monkey Vero cells to pEC50 for Trypanosoma cruzi amastigote forms infected in African green monkey Vero cells; assay type: toxicity
Summary of the method: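 Ratio of Vero pEC50 to T. cruzi intracellular amastigote pEC50, with both values from the Vero-cell amastigote culture format.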

Trypanosoma cruzi = test: Antitrypanosomal activity against Trypanosoma cruzi amastigote forms infected in African green monkey Vero cells; assay type: functional, organism-based
Summary of the method: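 T. cruzi amastigotes cultured intracellularly in Vero host cells. EC50 determined from concentration-response, reported as pEC50. Mean of two determinations ± range, or of three or more ± standard deviation, depending on the series.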

[5] = target: Voltage-gated inwardly rectifying potassium channel KCNH2 (Homo sapiens, UniProt Q12809); test: Inhibition of human ERG
Sequence of Voltage-gated inwardly rectifying potassium channel KCNH2 (Q12809 whole entry): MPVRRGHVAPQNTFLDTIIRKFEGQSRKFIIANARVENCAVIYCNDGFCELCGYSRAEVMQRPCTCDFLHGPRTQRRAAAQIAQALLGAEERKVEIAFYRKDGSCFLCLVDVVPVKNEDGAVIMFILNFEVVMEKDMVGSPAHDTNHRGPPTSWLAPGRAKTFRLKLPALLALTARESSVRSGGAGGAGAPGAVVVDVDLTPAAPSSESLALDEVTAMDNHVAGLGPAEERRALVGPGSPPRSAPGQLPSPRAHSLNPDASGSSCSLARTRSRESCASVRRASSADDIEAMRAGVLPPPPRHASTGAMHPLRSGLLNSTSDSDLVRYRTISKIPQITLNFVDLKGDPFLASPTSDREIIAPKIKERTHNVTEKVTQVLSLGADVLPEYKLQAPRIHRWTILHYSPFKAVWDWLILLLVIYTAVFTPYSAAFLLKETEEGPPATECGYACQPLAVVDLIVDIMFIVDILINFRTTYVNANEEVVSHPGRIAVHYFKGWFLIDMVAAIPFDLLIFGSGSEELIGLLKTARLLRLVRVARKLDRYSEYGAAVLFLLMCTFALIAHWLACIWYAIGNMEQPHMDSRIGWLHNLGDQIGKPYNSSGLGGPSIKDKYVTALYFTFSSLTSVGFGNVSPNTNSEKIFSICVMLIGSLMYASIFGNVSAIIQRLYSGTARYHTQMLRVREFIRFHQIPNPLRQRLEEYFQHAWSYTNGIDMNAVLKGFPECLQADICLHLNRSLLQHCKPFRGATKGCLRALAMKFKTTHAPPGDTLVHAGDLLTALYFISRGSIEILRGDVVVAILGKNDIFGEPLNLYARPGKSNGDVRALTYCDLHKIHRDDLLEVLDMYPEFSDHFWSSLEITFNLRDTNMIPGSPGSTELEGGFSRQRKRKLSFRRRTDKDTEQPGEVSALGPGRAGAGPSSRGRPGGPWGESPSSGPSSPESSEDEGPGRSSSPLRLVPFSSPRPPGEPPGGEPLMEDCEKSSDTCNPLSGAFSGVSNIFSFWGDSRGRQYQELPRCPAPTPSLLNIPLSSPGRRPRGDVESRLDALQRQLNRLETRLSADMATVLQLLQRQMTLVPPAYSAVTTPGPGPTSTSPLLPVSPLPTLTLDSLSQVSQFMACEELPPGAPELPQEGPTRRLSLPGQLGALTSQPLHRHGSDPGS

Cannabinoid receptor 1 = Cannabinoid receptor 1 (Homo sapiens, UniProt P21554); test: Inhibition of CB1 (unknown origin)
Sequence of Cannabinoid receptor 1 (P21554 whole entry): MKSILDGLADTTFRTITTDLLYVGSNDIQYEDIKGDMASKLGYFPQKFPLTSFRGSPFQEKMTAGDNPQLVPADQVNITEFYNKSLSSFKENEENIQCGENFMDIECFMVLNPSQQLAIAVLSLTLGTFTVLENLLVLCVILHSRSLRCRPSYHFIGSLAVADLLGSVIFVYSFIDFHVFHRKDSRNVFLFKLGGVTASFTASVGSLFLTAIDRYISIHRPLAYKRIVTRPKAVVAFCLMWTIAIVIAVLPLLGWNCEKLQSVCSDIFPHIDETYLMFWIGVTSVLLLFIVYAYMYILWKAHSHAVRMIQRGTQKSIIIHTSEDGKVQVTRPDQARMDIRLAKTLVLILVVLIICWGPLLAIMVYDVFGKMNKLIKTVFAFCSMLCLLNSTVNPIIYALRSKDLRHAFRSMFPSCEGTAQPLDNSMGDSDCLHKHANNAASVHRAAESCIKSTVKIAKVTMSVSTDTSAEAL

Aurora kinase B = Aurora kinase B (Homo sapiens, UniProt Q96GD4); test: Inhibition of aurora B (unknown origin)
Sequence of Aurora kinase B (Q96GD4 whole entry): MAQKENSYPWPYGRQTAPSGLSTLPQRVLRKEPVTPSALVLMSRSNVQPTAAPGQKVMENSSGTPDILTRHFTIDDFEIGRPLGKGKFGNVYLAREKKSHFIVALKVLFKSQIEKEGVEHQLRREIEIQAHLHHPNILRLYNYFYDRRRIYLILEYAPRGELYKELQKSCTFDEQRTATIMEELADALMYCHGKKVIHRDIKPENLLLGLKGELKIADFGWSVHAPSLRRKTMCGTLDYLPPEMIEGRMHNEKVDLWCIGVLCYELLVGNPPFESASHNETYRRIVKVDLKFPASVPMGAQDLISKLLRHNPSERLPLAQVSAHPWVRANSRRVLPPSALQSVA

[6] = target: Sterol 14-alpha demethylase (Trypanosoma cruzi (strain CL Brener), UniProt Q7Z1V1); test: as §1
Sequence of Sterol 14-alpha demethylase (Q7Z1V1 whole entry): as the sequence (Q7Z1V1 whole entry, looked up) above

Cc1cc(N(C)C)nc(NCc2ccccc2)n1
solubility kinetic [1]: > 250 µM | inhibition [2]: inactive | EC50 (Vero): > 50.1 µM | CLH [3]: 28 mL/min/g | selectivity ratio [4]: > 16

COc1cc(Nc2nc(C)cc(N3CCC(F)(F)C3)n2)ccc1F
solubility kinetic [1]: > 250 µM | EC50 (Trypanosoma cruzi): 7.94 µM | CLH [3]: 35 mL/min/g | selectivity ratio [4]: 4

COc1cc(Nc2nc(C(C)C)cc(N(C)C)n2)ccc1F
solubility kinetic [1]: 170 µM (≈ 51.7 µg/mL) | EC50 (Vero): > 50.1 µM | CLH [3]: 50 mL/min/g | selectivity ratio [4]: > 25

Cc1cc(N(C)C)nc(NCc2ccc(Cl)cc2)n1
solubility kinetic [1]: > 250 µM | EC50 (Vero): 25.1 µM | EC50 (Trypanosoma cruzi): 1 µM | CLH [3]: 12 mL/min/g | selectivity ratio [4]: 25

Cc1cc(N(C)C)nc(NC2CCN(C(=O)Cc3ccc(F)cc3F)CC2)n1
EC50 (Vero): > 50.1 µM | selectivity ratio [4]: > 16

COc1cc(Nc2nc(C)cc(N3CCCC(C#N)C3)n2)ccc1F (centres undefined)
solubility kinetic [1]: 219 µM (≈ 74.8 µg/mL) | EC50 (Trypanosoma cruzi): 7.94 µM | selectivity ratio [4]: 5

Cc1cc(N(C)C)nc(Nc2ccc(C(=O)N3CCCCC3)cc2)n1
EC50 (Vero): > 50.1 µM | selectivity ratio [4]: > 25

COc1cc(Nc2nc(C)cc(NCc3ccccc3)n2)ccc1F
solubility kinetic [1]: > 250 µM | EC50 (Vero): 5.01 µM | EC50 (Trypanosoma cruzi): 0.794 µM | CLH [3]: 8 mL/min/g | selectivity ratio [4]: 6.3

Cc1cc(N(C)C)nc(N[C@H]2CC[C@H](NC(=O)c3ccccc3)CC2)n1
solubility kinetic [1]: > 250 µM | EC50 (Vero): > 50.1 µM | EC50 (Trypanosoma cruzi): 1.26 µM | selectivity ratio [4]: > 40

COc1cc(Nc2nccc(N(C)C)n2)ccc1F
solubility kinetic [1]: 160 µM (≈ 42 µg/mL) | EC50 (Vero): > 50.1 µM | EC50 (Trypanosoma cruzi): 3.98 µM | CLH [3]: 29 mL/min/g | selectivity ratio [4]: > 13

Cc1cc(N(C)C)nc(Nc2ccc3c(c2)OCO3)n1
solubility kinetic [1]: > 250 µM | EC50 (Vero): > 50.1 µM | EC50 (Trypanosoma cruzi): 1.26 µM | CLH [3]: 14 mL/min/g | selectivity ratio [4]: > 40

COc1cccc(Nc2cc(C)nc(NCc3ccccc3)n2)c1
solubility kinetic [1]: > 250 µM | EC50 (Vero): 7.94 µM | EC50 (Trypanosoma cruzi): 0.2 µM | CLH [3]: 20 mL/min/g | selectivity ratio [4]: 40

CCOC1CCCN(c2cc(C)nc(Nc3ccc(F)c(OC)c3)n2)C1 (centres undefined)
solubility kinetic [1]: > 250 µM | EC50 (Vero): 25.1 µM | EC50 (Trypanosoma cruzi): 1.58 µM | CLH [3]: 35 mL/min/g | selectivity ratio [4]: 16

COc1cc(Nc2nc(C)cc(N(C)C)n2)ccc1F
solubility kinetic [1]: > 250 µM | IC50 [5]: 5.01 µM | inhibition [2]: inactive | EC50 (Trypanosoma cruzi): 0.398 µM | CLH [3]: 17 mL/min/g | selectivity ratio [4]: 80

COc1cc(Nc2cc(C)nc(NCc3ccccc3)n2)ccc1F
solubility kinetic [1]: 180 µM (≈ 60.9 µg/mL) | EC50 (Vero): 5.01 µM | CLH [3]: 10 mL/min/g | selectivity ratio [4]: 63

COc1cc(Nc2nc(CO)cc(N(C)C)n2)ccc1F
solubility kinetic [1]: > 250 µM | EC50 (Vero): > 50.1 µM | EC50 (Trypanosoma cruzi): 7.94 µM | CLH [3]: 35 mL/min/g | selectivity ratio [4]: > 6

Cc1cc(N(C)C)nc(NCC2CCOCC2)n1
solubility kinetic [1]: > 250 µM | EC50 (Vero): > 50.1 µM | EC50 (Trypanosoma cruzi): 15.8 µM | CLH [3]: 3.8 mL/min/g | selectivity ratio [4]: > 3

COc1cc(Nc2nc(N(C)C)cc(C(F)(F)F)n2)ccc1F
solubility kinetic [1]: 110 µM (≈ 36.3 µg/mL) | EC50 (Vero): > 50.1 µM | EC50 (Trypanosoma cruzi): 25.1 µM | selectivity ratio [4]: > 2

COc1cc(Nc2nc(C(=O)N3CCCC3)cc(N(C)C)n2)ccc1F
solubility kinetic [1]: > 250 µM | EC50 (Vero): > 50.1 µM | CLH [3]: 3.4 mL/min/g | selectivity ratio [4]: > 1.6

Cc1cc(Nc2ccc(F)cc2)nc(NCc2ccccc2)n1
solubility kinetic [1]: > 250 µM | EC50 (Vero): 7.94 µM | EC50 (Trypanosoma cruzi): 0.398 µM | CLH [3]: 10 mL/min/g | selectivity ratio [4]: 20

Cc1cc(N(C)C)nc(Nc2ccc(C(=O)NCc3ccccc3)cc2)n1
EC50 (Vero): 5.01 µM | EC50 (Trypanosoma cruzi): 1.26 µM | selectivity ratio [4]: 4

COc1cc(Nc2nc(C)cc(N3CCCC3)n2)ccc1F
solubility kinetic [1]: 220 µM (≈ 66.5 µg/mL) | CLH [3]: 14 mL/min/g | selectivity ratio [4]: 63

COc1ccc(Nc2nc(C)cc(N(C)C)n2)cc1
solubility kinetic [1]: > 250 µM | EC50 (Vero): > 50.1 µM | EC50 (Trypanosoma cruzi): 1.58 µM | CLH [3]: 10 mL/min/g | selectivity ratio [4]: > 32

COc1cc(OC)cc(C(=O)N[C@H]2CC[C@H](Nc3nc(C)cc(N(C)C)n3)CC2)c1
solubility kinetic [1]: > 250 µM | IC50 (Cannabinoid receptor 1): 0.0631 µM | IC50 [5]: 3.98 µM | inhibition [2]: inactive | EC50 (Trypanosoma cruzi): 0.398 µM | CLH [3]: 4.2 mL/min/g | IC50 (Aurora kinase B): 0.0398 µM | selectivity ratio [4]: 100

Cc1cc(N(C)C)nc(N[C@H](C)c2ccccc2)n1
solubility kinetic [1]: > 250 µM | EC50 (Vero): > 50.1 µM | EC50 (Trypanosoma cruzi): 1.26 µM | CLH [3]: 11 mL/min/g | selectivity ratio [4]: > 40

COc1cc(Nc2nc(C)cc(N3CCCCC3)n2)ccc1F
solubility kinetic [1]: 160 µM (≈ 50.6 µg/mL) | EC50 (Vero): 15.8 µM | EC50 (Trypanosoma cruzi): 1 µM | CLH [3]: 17 mL/min/g | selectivity ratio [4]: 16

COc1cc(OC)cc(C(=O)Nc2ccc(Nc3nc(C)cc(N(C)C)n3)cc2)c1
solubility kinetic [1]: 20 µM (≈ 8.15 µg/mL) | IC50 [6]: > 10 µM | EC50 (Trypanosoma cruzi): 0.158 µM | CLH [3]: 0.7 mL/min/g | selectivity ratio [4]: 40

COc1ccccc1NC(=O)c1ccc(Nc2nc(C)cc(N(C)C)n2)cc1
EC50 (Vero): 0.631 µM | EC50 (Trypanosoma cruzi): 0.794 µM | selectivity ratio [4]: 1.3

COc1cccc(Nc2nc(C)cc(N(C)C)n2)c1
solubility kinetic [1]: > 250 µM | EC50 (Vero): > 50.1 µM | EC50 (Trypanosoma cruzi): 0.794 µM | CLH [3]: 15 mL/min/g | selectivity ratio [4]: > 63

COc1cc(Nc2nc(C)cc(N3CCOCC3)n2)ccc1F
solubility kinetic [1]: > 250 µM | EC50 (Vero): > 50.1 µM | EC50 (Trypanosoma cruzi): 7.94 µM | CLH [3]: 18 mL/min/g | selectivity ratio [4]: > 6
